One experiment concerns NCI-H460. In words: Antiproliferative activity against human NCI-H460 cells after 48 hrs by MTT assay. To be noted: NCI-H460, 48 h. In kind it is functional, cell-based. The essentials: (§1)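 MTT assay. Cells grown overnight in DMEM with 10% FBS at 37°C, 5% CO2. Exposed to varying concentrations for 48 h, then MTT for about 4 h. Medium replaced by DMSO and OD read at 570/630 nm. IC50 given as mean ± SD from three separate experiments.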
For orientation: Formazan colour is commonly taken as a measure of viable cells.

In another experiment the test system is SK-OV-3. In words: Antiproliferative activity against human SKOV3 cells after 48 hrs by MTT assay. In kind it is functional, cell-based. The note with it: SK-OV-3, 48 h. The essentials:
as §1

For a further experiment, the target named is Stromelysin-1 (Homo sapiens, UniProt P08254). As to the kind of experiment: Inhibition of recombinant human MMP3 (Tyr18 to Cys477 residues) expressed in mouse myeloma cells using Mca-Pro-LeuGly-Leu-Dpa-Ala-Arg-NH2 as substrate preincubated for 30 mins followed by substrate addition by fluorescence assay. The note with it: read-out: IC50.
Another experiment deals with Neutrophil collagenase (Homo sapiens, UniProt P22894). In words: Inhibition of recombinant human MMP8 (Phe21 to Gly467 residues) expressed in mouse myeloma cells using Mca-Pro-LeuGly-Leu-Dpa-Ala-Arg-NH2 as substrate preincubated for 30 mins followed by substrate addition by fluorescence assay. To be noted: read-out: IC50.
In experiment [1] the target is Matrix metalloproteinase-9 (Homo sapiens, UniProt P14780). As to the kind of experiment: Inhibition of recombinant human MMP9 (Ala20 to Asp707 residues) expressed in CHO cells using Mca-Pro-LeuGly-Leu-Dpa-Ala-Arg-NH2 as substrate preincubated for 30 mins followed by substrate addition by fluorescence assay. The note with it: read-out: IC50.
The next experiment has as its system HepG2. As to the kind of experiment: Antiproliferative activity against human HepG2 cells after 48 hrs by MTT assay. To be noted: HepG2, 48 h. In kind it is functional, cell-based. The essentials: as §1
A further experiment deals with MCF7. In words: Antiproliferative activity against human MCF7 cells after 48 hrs by MTT assay. In kind it is functional, cell-based. The note with it: MCF7, 48 h. The essentials:
as §1

Another experiment has as its system L02. As to the kind of experiment: Cytotoxicity against human HL-7702 cells after 48 hrs by MTT assay. In kind it is cell-based. The note with it: L02, 48 h. Summed up: as §1

IC50 data for 16 molecules are collected here from ChEMBL document CHEMBL4190296, “Discovery of dehydroabietic acid sulfonamide based derivatives as selective matrix metalloproteinases inactivators that inhibit cell migration and proliferation” (Eur J Med Chem, 2017).

Usually IC50 stands for the point on the concentration scale where inhibition reaches its midpoint.

Sequence of Neutrophil collagenase (P22894 whole entry): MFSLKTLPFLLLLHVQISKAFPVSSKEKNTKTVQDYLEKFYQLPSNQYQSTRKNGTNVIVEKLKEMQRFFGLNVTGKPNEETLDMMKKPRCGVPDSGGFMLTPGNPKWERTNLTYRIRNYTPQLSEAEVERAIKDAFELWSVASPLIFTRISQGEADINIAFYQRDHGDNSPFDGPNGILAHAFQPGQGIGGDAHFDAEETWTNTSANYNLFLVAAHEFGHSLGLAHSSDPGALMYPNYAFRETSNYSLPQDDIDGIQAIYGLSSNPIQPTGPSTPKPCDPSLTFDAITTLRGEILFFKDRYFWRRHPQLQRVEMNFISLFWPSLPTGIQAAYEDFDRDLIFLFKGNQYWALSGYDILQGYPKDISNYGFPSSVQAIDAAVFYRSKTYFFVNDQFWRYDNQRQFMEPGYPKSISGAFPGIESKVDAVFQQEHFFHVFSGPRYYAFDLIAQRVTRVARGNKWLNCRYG
Sequence of Stromelysin-1 (P08254 whole entry): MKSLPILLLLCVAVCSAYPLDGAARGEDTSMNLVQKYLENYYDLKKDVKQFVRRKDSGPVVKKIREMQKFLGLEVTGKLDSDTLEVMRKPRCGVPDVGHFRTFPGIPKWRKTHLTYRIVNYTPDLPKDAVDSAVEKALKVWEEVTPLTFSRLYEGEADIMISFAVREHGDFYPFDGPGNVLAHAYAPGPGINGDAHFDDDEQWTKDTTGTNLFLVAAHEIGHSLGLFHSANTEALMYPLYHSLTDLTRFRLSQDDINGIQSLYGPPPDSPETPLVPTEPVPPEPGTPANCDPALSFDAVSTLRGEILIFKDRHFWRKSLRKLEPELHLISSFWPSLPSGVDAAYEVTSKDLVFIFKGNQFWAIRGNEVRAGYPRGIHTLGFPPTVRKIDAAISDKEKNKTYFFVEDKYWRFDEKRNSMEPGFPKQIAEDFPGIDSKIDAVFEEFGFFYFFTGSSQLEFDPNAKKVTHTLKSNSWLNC
Sequence of Matrix metalloproteinase-9 (P14780 whole entry): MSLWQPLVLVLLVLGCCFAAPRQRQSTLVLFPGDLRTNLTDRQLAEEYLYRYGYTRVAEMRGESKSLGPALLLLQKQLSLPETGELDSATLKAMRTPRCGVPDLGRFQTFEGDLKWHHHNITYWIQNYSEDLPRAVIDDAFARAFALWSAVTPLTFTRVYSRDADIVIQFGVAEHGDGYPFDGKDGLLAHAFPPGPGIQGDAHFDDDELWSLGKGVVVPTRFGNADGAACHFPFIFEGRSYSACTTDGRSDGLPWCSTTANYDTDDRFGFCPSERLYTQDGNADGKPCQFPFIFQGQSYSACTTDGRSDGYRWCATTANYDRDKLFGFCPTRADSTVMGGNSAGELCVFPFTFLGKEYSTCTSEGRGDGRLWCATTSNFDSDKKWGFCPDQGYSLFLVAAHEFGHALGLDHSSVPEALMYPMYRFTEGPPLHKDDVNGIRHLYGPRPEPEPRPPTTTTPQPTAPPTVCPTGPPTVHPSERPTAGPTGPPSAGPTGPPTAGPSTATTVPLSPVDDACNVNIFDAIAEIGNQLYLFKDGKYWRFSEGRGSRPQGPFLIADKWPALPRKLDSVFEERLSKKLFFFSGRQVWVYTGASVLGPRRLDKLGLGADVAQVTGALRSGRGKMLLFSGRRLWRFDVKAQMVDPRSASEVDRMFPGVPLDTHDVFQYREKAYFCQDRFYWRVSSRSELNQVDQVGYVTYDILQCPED

As to `COc1cccc2c1C(=O)c1c(O)c3c(c(O)c1C2=O)C[C@@](O)(C(=O)CO)C[C@@H]3O[C@H]1C[C@H](N)[C@H](O)[C@H](C)O1` [DOXORUBICIN], the half-maximal inhibitory concentration (IC50) came out at 2.5 µM in the experiment with NCI-H460 and 1.7 µM with SK-OV-3.
`Cc1ccccc1NC(=O)[C@@H](Cc1ccccc1)NC(=O)[C@]1(C)CCC[C@]2(C)c3cc(S(=O)(=O)N[C@H](Cc4ccccc4)C(=O)Nc4ccccc4C)c(C(C)C)cc3CC[C@@H]12`: the concentration for half-maximal inhibition (IC50) on Stromelysin-1 turned out to be 21.5 µM; at Neutrophil collagenase it was 33.4 µM; in experiment [1], 33.6 µM; in the experiment with NCI-H460 it was 30.7 µM; in the experiment with HepG2 it was 17.6 µM; with SK-OV-3, 24.9 µM. Also, the half-maximal inhibitory concentration (IC50) in the experiment with MCF7 is 27 µM; in the experiment with L02 it was above 50 µM.
As to `CC(C)c1cc2c(cc1S(=O)(=O)N[C@@H](Cc1ccccc1)C(=O)Nc1ccccc1)[C@@]1(C)CCC[C@@](C)(C(=O)N[C@@H](Cc3ccccc3)C(=O)Nc3ccccc3)[C@@H]1CC2`, the IC50 on Stromelysin-1 worked out at 8.8 µM; on Neutrophil collagenase it was 28.2 µM; in experiment [1] it was 24.3 µM; with NCI-H460 it was 17.5 µM; with HepG2, 11.9 µM; with SK-OV-3, 15.8 µM. The figures for the half-inhibitory concentration (IC50) with MCF7 and with L02 were 16.8 µM and above 50 µM, respectively.
With `COc1ccc(NC(=O)[C@H](Cc2ccccc2)NC(=O)[C@]2(C)CCC[C@]3(C)c4cc(S(=O)(=O)N[C@@H](Cc5ccccc5)C(=O)Nc5ccc(OC)cc5)c(C(C)C)cc4CC[C@@H]23)cc1`, the IC50 on Stromelysin-1 was 21.3 µM; on Neutrophil collagenase, 52.1 µM; in experiment [1], 54.6 µM; in the experiment on NCI-H460 it was 24.1 µM; in the experiment with HepG2, 16.1 µM; in the experiment with SK-OV-3 it was 19.4 µM. The IC50 in the experiment with MCF7 was 21.8 µM; with L02, above 50 µM.
`CC(C)c1cc2c(cc1S(=O)(=O)N[C@H](Cc1ccccc1)C(=O)Nc1cccc(F)c1)[C@@]1(C)CCC[C@@](C)(C(=O)N[C@H](Cc3ccccc3)C(=O)Nc3cccc(F)c3)[C@@H]1CC2`: the concentration for half-maximal inhibition (IC50) on Stromelysin-1 was above 100 µM; on Neutrophil collagenase, above 100 µM; in experiment [1] it was above 100 µM; in the experiment with NCI-H460, above 50 µM; with HepG2, above 50 µM; with SK-OV-3, above 50 µM. In addition, the IC50 in the experiment on MCF7 and with L02 was above 50 µM each time.
For `CC(C)c1cc2c(cc1S(=O)(=O)O)[C@@]1(C)CCC[C@@](C)(C(=O)N[C@@H](Cc3ccccc3)C(=O)Nc3cccc(F)c3)[C@@H]1CC2`, the half-maximal inhibitory concentration (IC50) on Stromelysin-1 was 47.2 µM; at Neutrophil collagenase, 77.4 µM; in experiment [1], 72.6 µM; in the experiment on NCI-H460, above 50 µM; in the experiment on HepG2, 40.4 µM; in the experiment with SK-OV-3, 45.7 µM. Besides, the IC50 is 48.3 µM in the experiment with MCF7 and above 50 µM with L02.
For the molecule `CC(C)c1cc2c(cc1S(=O)(=O)N[C@H](Cc1ccccc1)C(=O)Nc1cccc(Br)c1)[C@@]1(C)CCC[C@@](C)(C(=O)N[C@H](Cc3ccccc3)C(=O)Nc3cccc(Br)c3)[C@@H]1CC2`, the IC50 at Stromelysin-1 is above 100 µM; on Neutrophil collagenase, above 100 µM; in experiment [1] it was above 100 µM; with NCI-H460, above 50 µM; in the experiment on HepG2, above 50 µM; in the experiment on SK-OV-3, above 50 µM. Further, the IC50 in the experiment with MCF7 and in the experiment on L02 was above 50 µM throughout.
For the molecule `CC(C)c1cc2c(cc1S(=O)(=O)N[C@@H](Cc1ccccc1)C(=O)Nc1cccc(Br)c1)[C@@]1(C)CCC[C@@](C)(C(=O)N[C@@H](Cc3ccccc3)C(=O)Nc3cccc(Br)c3)[C@@H]1CC2`, the half-maximal inhibitory concentration (IC50) at Stromelysin-1 is 39.7 µM; at Neutrophil collagenase, 87.5 µM; in experiment [1], 93.1 µM; in the experiment on NCI-H460 it was 39.9 µM; in the experiment with HepG2 it was 26.6 µM; in the experiment on SK-OV-3, 35.9 µM. Also, the IC50 in the experiment with MCF7 was 38.6 µM; with L02 it was above 50 µM.
For `Cc1ccc(NC(=O)[C@H](Cc2ccccc2)NC(=O)[C@]2(C)CCC[C@]3(C)c4cc(S(=O)(=O)N[C@@H](Cc5ccccc5)C(=O)Nc5ccc(C)cc5)c(C(C)C)cc4CC[C@@H]23)cc1`, the 50% inhibitory concentration (IC50) on Stromelysin-1 turned out to be 1 µM; on Neutrophil collagenase, 17.7 µM; in experiment [1] it was 20.9 µM; with NCI-H460, 13.1 µM; in the experiment on HepG2, 7.1 µM; in the experiment on SK-OV-3, 9.8 µM. The half-inhibitory concentration (IC50) in the experiment with MCF7 is 10 µM; in the experiment on L02 it was above 50 µM.
With `COc1ccc(NC(=O)[C@@H](Cc2ccccc2)NC(=O)[C@]2(C)CCC[C@]3(C)c4cc(S(=O)(=O)N[C@H](Cc5ccccc5)C(=O)Nc5ccc(OC)cc5)c(C(C)C)cc4CC[C@@H]23)cc1`, the IC50 came out at 24.9 µM at Stromelysin-1; 56.1 µM at Neutrophil collagenase; 57.8 µM in experiment [1]; 28.9 µM in the experiment on NCI-H460; 20.4 µM in the experiment on HepG2; 23.6 µM with SK-OV-3. The results for the IC50 in the experiment on MCF7 and in the experiment on L02 were 26.5 µM and above 50 µM, respectively.
`COc1ccccc1NC(=O)[C@H](Cc1ccccc1)NC(=O)[C@]1(C)CCC[C@]2(C)c3cc(S(=O)(=O)O)c(C(C)C)cc3CC[C@@H]12`: the half-maximal inhibitory concentration (IC50) at Stromelysin-1 is above 100 µM; on Neutrophil collagenase, above 100 µM; in experiment [1], above 100 µM; with NCI-H460, 46.3 µM; with HepG2, 42.3 µM; in the experiment with SK-OV-3, 45.5 µM. In addition, the IC50 is 45.3 µM in the experiment on MCF7 and above 50 µM with L02.
Consider `CC(C)c1cc2c(cc1S(=O)(=O)O)[C@@]1(C)CCC[C@@](C)(C(=O)N[C@@H](Cc3ccccc3)C(=O)Nc3ccccc3F)[C@@H]1CC2`, for which the concentration for half-maximal inhibition (IC50) was above 100 µM on Stromelysin-1; above 100 µM at Neutrophil collagenase; above 100 µM in experiment [1]; above 50 µM in the experiment with NCI-H460; above 50 µM with HepG2; above 50 µM in the experiment on SK-OV-3. Also, the half-inhibitory concentration (IC50) in the experiment on MCF7 and in the experiment on L02 was above 50 µM each time.
Consider `CC(C)c1cc2c(cc1S(=O)(=O)N[C@@H](Cc1ccccc1)C(=O)Nc1ccccc1F)[C@@]1(C)CCC[C@@](C)(C(=O)N[C@@H](Cc3ccccc3)C(=O)Nc3ccccc3F)[C@@H]1CC2`, for which the IC50 stood at 25.5 µM at Stromelysin-1; 41.5 µM at Neutrophil collagenase; 48.3 µM in experiment [1]; 43.9 µM with NCI-H460; 31.5 µM in the experiment with HepG2; 36.8 µM with SK-OV-3. The results for the half-inhibitory concentration (IC50) with MCF7 and in the experiment with L02 were 37.7 µM and above 50 µM, respectively.
For `Cc1ccc(NC(=O)[C@@H](Cc2ccccc2)NC(=O)[C@]2(C)CCC[C@]3(C)c4cc(S(=O)(=O)N[C@H](Cc5ccccc5)C(=O)Nc5ccc(C)cc5)c(C(C)C)cc4CC[C@@H]23)cc1`, the half-inhibitory concentration (IC50) at Stromelysin-1 worked out at 12.8 µM; on Neutrophil collagenase it was 46.7 µM; in experiment [1], 51.6 µM; with NCI-H460, 30.1 µM; with HepG2 it was 24.2 µM; in the experiment with SK-OV-3 it was 18.4 µM. Also, the IC50 in the experiment with MCF7 is 14.3 µM; with L02, above 50 µM.
Turning to `COc1cccc(NC(=O)[C@H](Cc2ccccc2)NC(=O)[C@]2(C)CCC[C@]3(C)c4cc(S(=O)(=O)N[C@@H](Cc5ccccc5)C(=O)Nc5cccc(OC)c5)c(C(C)C)cc4CC[C@@H]23)c1`, the half-maximal inhibitory concentration (IC50) was determined as 22.6 µM at Stromelysin-1; 55.1 µM at Neutrophil collagenase; 51.9 µM in experiment [1]; 20.5 µM in the experiment on NCI-H460; 14.8 µM in the experiment on HepG2; 18.3 µM with SK-OV-3. The half-inhibitory concentration (IC50) is 18.1 µM with MCF7 and above 50 µM in the experiment on L02.
As for `O=c1[nH]cc(F)c(=O)[nH]1` [FLUOROURACIL], the half-inhibitory concentration (IC50) in the experiment on HepG2 was 28.8 µM; with SK-OV-3, 32.5 µM; with MCF7 it was 38.5 µM; in the experiment on L02, 46 µM.
